Experimental findings from ChEMBL document CHEMBL1123129, “Hypolipidemic activity of indan-1,3-dione derivatives in rodents” (J Med Chem, 1985) are described below.

Assay [1] deals with Mus musculus. Nature of the assay: Compound was evaluated for the hypolipidemic activity in CF1 male mice at a dose of 60 mg/kg orally for Serum triglyceride at 16th day. The format is functional. The settings on record: route oral. The procedure, abridged: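 CF1 male mice dosed orally at 10–60 mg/kg per day, with 1% CMC as the vehicle control; N = 6 per group. Serum cholesterol was read on days 9 and 16 and serum triglyceride on day 16. Liver lipids were extracted on day 16 and assayed for cholesterol, triglyceride, neutral lipid, phospholipid and protein. Values are given as % of control ± SD.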

The target in assay [2] is T1, Sterol O-acyltransferase 1 (Mus musculus) (UniProt Q61263).
T1 sequence (whole entry): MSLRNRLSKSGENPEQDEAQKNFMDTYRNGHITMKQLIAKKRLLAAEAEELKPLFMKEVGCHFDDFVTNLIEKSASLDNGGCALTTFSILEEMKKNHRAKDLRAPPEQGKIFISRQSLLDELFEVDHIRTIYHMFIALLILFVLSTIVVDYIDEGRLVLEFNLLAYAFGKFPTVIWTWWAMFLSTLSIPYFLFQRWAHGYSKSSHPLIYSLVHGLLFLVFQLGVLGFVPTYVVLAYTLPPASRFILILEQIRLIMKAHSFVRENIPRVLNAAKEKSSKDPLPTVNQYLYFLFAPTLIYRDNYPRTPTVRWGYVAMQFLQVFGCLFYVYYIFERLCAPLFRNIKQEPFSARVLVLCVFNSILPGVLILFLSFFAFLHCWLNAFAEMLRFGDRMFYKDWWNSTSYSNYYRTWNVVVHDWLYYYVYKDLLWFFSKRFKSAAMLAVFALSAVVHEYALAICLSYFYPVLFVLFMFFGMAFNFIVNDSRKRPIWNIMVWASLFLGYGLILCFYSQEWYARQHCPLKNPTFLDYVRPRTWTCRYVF
Nature of the assay: In Vivo effect for the hypolipidemic activity on Acyl-COA cholesterol acyltransferase in CF1 mice after 16 days of oral administration at a dose of 20 mg/kg. In kind it is functional, organism-based. More on the design: dose 20 mg/kg. The procedure, abridged: (§1)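 CF1 male mice are dosed orally at 10–60 mg/kg per day for 16 days, with 1% CMC as the control vehicle. Liver is homogenized at 10% in 0.25 M sucrose + 0.001 M EDTA, pH 7.2. Enzymes are assayed by literature methods, with Lowry protein. Activity is given as % of control (X ± SD, N = 6), with p from Student's t test.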

The subject of assay [3] is Mus musculus. The assay can be described thus: In Vivo effect for the hypolipidemic activity on Acetyl-coenzyme A synthetase in CF1 mice after 16 days of oral administration at a dose of 10 mg/kg. In kind it is functional. The method, boiled down: as §1
For assay [4], the target named is Acetyl-coenzyme A synthetase, cytoplasmic (Mus musculus) (UniProt Q9QXG4). The assay can be described thus: In Vivo effect for the hypolipidemic activity on Acetyl-coenzyme A synthetase in CF1 mice after 16 days of oral administration at a dose of 60 mg/kg. In kind it is functional, organism-based. Set-up: dose 60 mg/kg. The procedure, abridged:
as §1

The target in assay [5] is T1, Sterol O-acyltransferase 1 (Mus musculus). The assay can be described thus: In Vitro evaluation for the CF1 liver enzyme activity on Acyl cholesterol acyltransferase at concentration 200 uM. In kind it is functional, tissue-based. The procedure, abridged: (§2)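 Liver was taken from CF1 male mice and made into 10% homogenates, which were incubated with test compound at 50, 100 or 200 µM. Each enzyme was assayed by its literature method, and protein was measured by Lowry. N = 6. Activity is expressed as % of untreated control ± SD.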

Assay [6] relates to Mus musculus. The assay can be described thus: Hypolipidemic activity in CF1 male mice at a dose of 20 mg/kg per day, serum cholesterol measured on the 9th day. In kind it is functional. The procedure, abridged: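 CF1 male mice (~30 g) were given 20 mg/kg per day ip at 11:00 a.m.; N = 6 per group. Tail-vein serum was collected in nonheparinized microcapillaries. Cholesterol was measured on days 9 and 16 by modified Liebermann–Burchard on duplicate 25 µL samples. Triglyceride was measured on day 16 in a separate group, duplicate 50 µL. Values are % control ± SD; Student's t test.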

For assay [7], the species on record is Mus musculus. The assay can be described thus: In Vitro evaluation for the CF1 liver enzyme activity on Acetyl-CoA carboxylase at concentration 50 uM. The format is functional. The procedure, abridged: as §2
The subject of assay [8] is Mus musculus. The assay can be described thus: In Vivo effect for the hypolipidemic activity on Hepatic lipoprotein lipase in CF1 mice after 16 days administered orally at a dose of 10 mg/kg. In kind it is functional. The settings on record: route oral. The procedure, abridged:
as §1

Assay [9] deals with T2, ATP-citrate synthase (Mus musculus) (UniProt Q91V92).
T2 sequence (whole entry): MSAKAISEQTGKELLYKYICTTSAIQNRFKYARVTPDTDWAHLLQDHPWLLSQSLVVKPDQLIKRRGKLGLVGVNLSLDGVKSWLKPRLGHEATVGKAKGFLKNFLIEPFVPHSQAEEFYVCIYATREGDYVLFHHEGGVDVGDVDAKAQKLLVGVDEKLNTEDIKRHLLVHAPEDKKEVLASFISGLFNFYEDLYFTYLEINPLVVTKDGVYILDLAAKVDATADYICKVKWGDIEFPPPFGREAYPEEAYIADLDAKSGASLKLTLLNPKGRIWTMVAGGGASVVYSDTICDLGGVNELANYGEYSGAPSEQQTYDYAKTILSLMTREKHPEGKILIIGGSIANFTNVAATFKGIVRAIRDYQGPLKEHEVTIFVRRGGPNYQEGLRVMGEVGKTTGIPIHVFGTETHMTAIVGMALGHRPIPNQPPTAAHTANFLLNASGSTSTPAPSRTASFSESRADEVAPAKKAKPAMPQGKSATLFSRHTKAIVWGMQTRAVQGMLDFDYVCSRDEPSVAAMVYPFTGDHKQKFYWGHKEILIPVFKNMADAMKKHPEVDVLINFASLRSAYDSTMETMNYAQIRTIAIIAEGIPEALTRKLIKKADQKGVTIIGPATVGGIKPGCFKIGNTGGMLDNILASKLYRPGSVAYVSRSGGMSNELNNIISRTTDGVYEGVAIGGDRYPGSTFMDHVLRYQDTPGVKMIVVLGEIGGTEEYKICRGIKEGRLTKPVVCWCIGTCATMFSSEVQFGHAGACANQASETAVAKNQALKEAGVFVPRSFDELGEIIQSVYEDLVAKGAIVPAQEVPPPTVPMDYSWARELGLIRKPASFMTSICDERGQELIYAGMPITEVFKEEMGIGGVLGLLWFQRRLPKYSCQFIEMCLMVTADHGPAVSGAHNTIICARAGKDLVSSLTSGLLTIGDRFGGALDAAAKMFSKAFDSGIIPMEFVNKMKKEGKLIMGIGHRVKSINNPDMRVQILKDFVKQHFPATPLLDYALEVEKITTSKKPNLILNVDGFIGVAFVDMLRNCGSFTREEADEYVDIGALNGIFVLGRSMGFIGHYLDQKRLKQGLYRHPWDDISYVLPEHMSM
Nature of the assay: In Vitro evaluation for the CF1 liver enzyme activity on ATP-Citrate Lyase exchange at concentration 100 uM. The method, boiled down:
as §2

The subject of a further assay is Rattus norvegicus. Nature of the assay: Compound was evaluated for the hypolipidemic activity at 20 mg/kg per day orally for 14 days on cholesterol content in rat HDL. In kind it is functional. The settings on record: route oral. The method, boiled down:
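Male Sprague–Dawley rats (~300 g) were dosed orally each day. Blood was drawn from the abdominal vein. Lipoprotein fractions (chylomicron, VLDL, LDL, HDL) were separated by the Hatch–Lees and Havel methods. Each fraction was assayed for cholesterol, triglyceride (enzymatic kit), neutral lipids, phospholipids and Lowry protein. Values are % of 1% CMC vehicle control, N = 6.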

For assay [10], the target named is T2, ATP-citrate synthase (Mus musculus). The assay can be described thus: In Vivo effect for the hypolipidemic activity on ATP-Citrate Lyase in CF1 mice after 16 days of oral administration at a dose of 20 mg/kg. The format is organism-based. Set-up: dose 20 mg/kg. The procedure, abridged: as §1

Chain of Acetyl-coenzyme A synthetase, cytoplasmic (Mus musculus) (Q9QXG4 whole entry): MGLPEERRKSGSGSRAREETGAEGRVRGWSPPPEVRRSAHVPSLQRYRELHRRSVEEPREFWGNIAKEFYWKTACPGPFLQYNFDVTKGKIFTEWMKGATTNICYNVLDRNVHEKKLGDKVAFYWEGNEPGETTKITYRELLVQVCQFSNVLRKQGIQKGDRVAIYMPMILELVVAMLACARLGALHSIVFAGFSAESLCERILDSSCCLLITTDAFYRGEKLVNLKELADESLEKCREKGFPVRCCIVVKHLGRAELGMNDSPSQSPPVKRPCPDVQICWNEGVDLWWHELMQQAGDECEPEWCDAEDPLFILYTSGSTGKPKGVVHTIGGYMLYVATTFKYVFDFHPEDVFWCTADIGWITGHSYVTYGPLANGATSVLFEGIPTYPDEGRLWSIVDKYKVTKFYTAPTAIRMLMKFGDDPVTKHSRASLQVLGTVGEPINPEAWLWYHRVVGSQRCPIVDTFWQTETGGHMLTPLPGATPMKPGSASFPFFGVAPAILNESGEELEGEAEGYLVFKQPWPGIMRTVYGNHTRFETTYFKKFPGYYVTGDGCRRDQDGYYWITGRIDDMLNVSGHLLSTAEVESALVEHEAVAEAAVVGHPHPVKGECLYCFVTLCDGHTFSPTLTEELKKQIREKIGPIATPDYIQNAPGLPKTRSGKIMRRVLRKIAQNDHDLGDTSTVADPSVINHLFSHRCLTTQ

Turning to `COc1ccc(C2C(=O)c3ccccc3C2=O)cc1` [ANISINDIONE], the Control with Mus musculus [1] came to 67%; in [2], 48%; in the assay with Mus musculus [3], 83%; in assay [4] it was 99%; in assay [5], 60%; in the assay listed under Mus musculus [7], 118%. The Control worked out at 83% in the assay on Mus musculus [8], 51% in [9], 216% in the assay on Rattus norvegicus and 43% in [10]. Besides, the “Serum cholesterol, % of control” value in the assay with Mus musculus [6] was found to be 58%.
